Results taken from paper PMC5989829 (Acta Pharmaceutica Sinica. B, 2017).
Where two headings read alike, the source gives them in different places. Values belong to the compound of their own block, whether it stands above or below them.

Assays:
calf-thymus DNA (CT-DNA) [1] = conditions: cited from earlier work
A549 cells = test: Fluorescence microscopy of necrotic and viable A549 cells; type: cell-based, human; conditions: 50 μmol/L, 30 min, co-staining with Hoechst 33342 and PI
necrotic muscle = test: Self-blocking experiment in muscular necrosis model rats; type: in vivo, rat; conditions: 24 h
calf-thymus DNA (CT-DNA) [2] = test: UV–vis spectroscopic study of interaction with CT-DNA; type: binding; conditions: 25 °C, increasing CT-DNA
[3] = human, even pregnant women and newborn babies, cited from earlier work
[4] = test system: necrotic liver and necrotic muscle; test: Fluorescence microscopy of liver and muscle cryostat slices from model rats; type: in vivo, rat; conditions: i.v. 2.0 mg/kg, 12 h to 8 days, λex=620 nm, λem=680 nm
A549 necrotic cells = test: Nuclear extraction from necrotic A549 cells incubated with tracer; type: cell-based, human; conditions: 50 μmol/L
calf-thymus DNA (CT-DNA) [5] = test: Competitive study with ethidium bromide on CT-DNA; type: binding
How it was run: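 CT-DNA prepared in 5 mmol/L Tris-HCl/50 mmol/L NaCl, pH 7.4, stirred at 4 °C for three days; concentration set by A260 (ε=6600 L/mol.cm). Test compound (stock 6.0×10−4 mol/L) titrated into 2.5 mL CT-DNA–ethidium bromide (CT-DNA 6.0×10−5 mol/L) to ratios 0 to 7/30. Fluorescence read at 25 °C, λex 530/λem 604 nm. Ksv from Stern–Volmer fit of I0/I versus compound concentration.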

[6] = cited from earlier work; for Water solubility: must be dissolved in organic solvents such as DMSO
[7] = test system: necrotic liver and necrotic muscle; type: in vivo, rat
[8] = test system: necrotic liver and necrotic muscle; test: Autoradiography of necrotic/normal liver and partially necrotic muscle sections; type: in vivo, rat; conditions: 24 h after intravenous injection
How it was run: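 Rats (male SD, 260–280 g) on 0.1% KI drinking water from 3 days before study. Liver necrosis: right-lobe hilum clamped 3 h, then reperfused; muscle necrosis induced with absolute ethanol. Labelled test compound (14.8 MBq/kg, 2.0 mg/kg) in PBS given i.v. via tail vein; sacrifice at 12, 24, 72 h, 8 day (n=5 each). Frozen 30 μm sections cut at −20 °C, 3 h phosphor-screen exposure, then H&E for co-localization.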

[9] = In vitro stability of the radiotracer in rat serum; type: in vitro ADME; conditions: stored in rat serum at 37 °C, up to 8 days
How it was run: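 Radiolabelled test compound mixed with rat serum (1:9 volume ratio) and kept at 37 °C. Sampled at 0.5, 4 h, 1, 2, 3 and 8 day. Label integrity assessed by TLC.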

Pharmacokinetics = type: in vivo, rat; conditions: normal rats, i.v. 14.8 MBq/kg in PBS, non-compartmental, mean±SD, n=6
How it was run: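 Six healthy rats dosed i.v. with radiolabelled test compound (14.8 MBq/kg) in PBS. 10 μL tail-slit blood samples drawn at 5, 10, 30 min and 1, 2, 4, 6, 8, 12, 24, 48 h. Samples γ-counted with decay and background correction and expressed as MBq per liter. Parameters derived by non-compartmental analysis; mean±SD.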

Water solubility = type: physicochemical; conditions: can be dissolved in PBS or saline
[10] = γ counting, 24 h after i.v. 14.8 MBq/kg, model rats

Compound: Nc1ccc2c(c1)C(=O)c1ccccc1C2=O [2-aminoanthraquin]
Binding constant with CT-DNA (calf-thymus DNA (CT-DNA) [1]): 1.25×10^3 L/(mol/L)

Compound: Cc1cc(-c2ccc(/N=N/c3ccc4c(S(=O)(=O)O)cc(S(=O)(=O)O)c(N)c4c3O)c(C)c2)ccc1/N=N/c1ccc2c(S(=O)(=O)O)cc(S(=O)(=O)O)c(N)c2c1O [EB, Evans blue]
Cellular localisation (A549 cells): specifically located in the nuclei of necrotic cell | Radioactivity of ^131I-EB in necrotic muscle blocked (necrotic muscle; 10 mg/kg EB): about 65% | Change of UV–vis absorption bands on addition of CT-DNA (calf-thymus DNA (CT-DNA) [2]): significant hypochromism accompanied with a red shift | Adverse reactions in clinical use ([3]; ref 24, 25): without adverse reactions | Adverse reactions in clinical use ([3]; ref 41, 42): without any adverse reactions | Retention in necrotic tissues by fluorescence microscopy [4]: Selective retention of EB in necrotic tissues up to 8 days | Uptake in necrotic cell nuclei (A549 necrotic cells; 15 min incubation): 82.3% | Uptake in necrotic cell nuclei (A549 necrotic cells; 2 h incubation): 79.2% | Ksv (Stern–Volmer quenching constant; binding constant with CT-DNA) (calf-thymus DNA (CT-DNA) [5]; CT-DNA-ethidium bromide displacement, 25 °C, λex=530 nm): 5.08×10^5 L/(mol/L) | Binding constant with CT-DNA relative to 2-aminoanthraquin (calf-thymus DNA (CT-DNA) [5]; EB versus 2-aminoanthraquin): 400 times

Compound: Cc1cc(O)c2c(=O)c3c(O)cc(O)c4c5c(O)cc(O)c6c(=O)c7c(O)cc(C)c8c1c2c(c34)c(c78)c65 [Hyp, Hypericin]
Solubility [6]: nearly insoluble in water and most nonpolar solvents

In vitro stability (radiolabeling stability by TLC) [9]: over 90% | AUC0–t (Pharmacokinetics): 564.82±27.55 MBq/L ·h | AUC0–∞ (Pharmacokinetics): 737.28±62.32 MBq/L ·h | CLz (clearance) (Pharmacokinetics): 0.35 ± 0.067 mL/min/kg | Cmax (peak concentration) (Pharmacokinetics): 96.84±10.05 MBq/L | Tmax (peak time) (Pharmacokinetics): 4.98 ± 0 min | t1/2z (elimination half-life) (Pharmacokinetics): 24.40 ± 3.64 h | Water solubility (Water solubility): highly water-soluble
Compound: ^131I-evans blue [^131I-EB]
Time of highest uptake in necrotic liver and muscle ([7]; time points 12, 24, 72 h and 8 day): 24 h | Time of highest radioactivity in normal tissue ([7]; time points 12, 24, 72 h and 8 day, especially normal liver, spleen, kidney): 12 h | Ratio of uptake in necrotic muscle to normal muscle ([7]; γ counting, 8th day after i.v. 14.8 MBq/kg, model rats): 7.43 times | Radioactivity ratio of necrotic to viable (normal) liver [7, 10]: 3.41 | Radioactivity ratio of necrotic to viable (normal) muscle [7, 10]: 11.82 | Uptake in necrotic muscle (necrotic muscle; coinjected with excessive cold EB (10 mg/kg), n=3, P<0.01): 0.47±0.07 %ID/g | Uptake in necrotic muscle (necrotic muscle; non-blocking group, n=3): 1.35±0.22 %ID/g | Radioactivity ratio of necrotic to normal liver [8]: 4.26 | Radioactivity ratio of necrotic to normal muscle [8]: 10.2 | Uptake in necrotic cell nuclei (A549 necrotic cells; 15 min incubation): 82.3% | Uptake in necrotic cell nuclei (A549 necrotic cells; 2 h incubation): 79.2%

Compound: ^131I-hypericin
Water solubility [6]: water-insoluble

Compound: ^131I-sennidin A
Water solubility [6]: water-insoluble
